Source: PubChem BioAssay
APP transl inh – APP translation inhibition; SH-SY5Y APP 5'UTR-luciferase reporter, luminescence; inhibition, % at 2 µM; 190,000 tested, 0.82% active;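 active = inhibition above a set limit, derived from the sample mean plus 3 SD, cut at about 45% in these data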
IEC-6 cytotox – kills IEC-6 intestinal cells in KLF5 counter-screen | 290,000 tested, 0.78% active | AID 1825 | IEC-6 cytotoxicity, luminescence viability | inhibition, % at 5 µM; in the data active = inhibition above about 22%;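 also: 0% = plate median of test compound wells and 100% = cytotoxic reference compound wells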
BaF3 tox – reduces parental Ba/F3 cell viability, JAK2V617F counter-screen | 220,000 tested, 1.1% active | CellTiter-Glo ATP luminescence | inhibition, % at 5.6 µM | AID 1486;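 active = inhibition above a per-campaign cutoff, the mean inhibition of all tested compounds plus 3 SD, cut at about 27% in these data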;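 also: 0% = DMSO wells and 100% = JAK Inhibitor I control wells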
Ba/F3 V617F tox – reduce viability of Ba/F3 cells dependent on JAK2V617F; Ba/F3 EpoR-JAK2V617F viability, ATP luminescence; inhibition, % at 5.6 µM; 220,000 tested, 1.1% active;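 active = inhibition above the campaign mean plus 3 SD over all tested compounds, cut at about 24% in these data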;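 also: cytokine-independent growth of Ba/F3 cells driven by EpoR plus mutant JAK2; 0% = DMSO-treated cells and 100% = JAK inhibitor I control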
b-catenin transl – alters nuclear translocation of beta-catenin in HeLa cells. 190,000 tested, 0.3% active. immunofluorescence imaging. nuclear translocation activity, % at 5 µM;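 active = nuclear translocation activity above 50% at 5 µM, with a well cell count of 50 or more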;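 also: per-cell ratio of nuclear to cytoplasmic median beta-catenin stain intensity; plate controls were DMSO negative control for no effect and GSK-3 inhibitor IX positive control for full effect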
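Test system: HeLa cells, endogenous beta-catenin; Compound: single 5 µM dose plus 0.02–20 µM confirmation series; Times: compound exposure 24 h at 37°C; Signal: fluorescence imaging of beta-catenin antibody stain plus DAPI; Read-out: % activation, nuclear-to-cytoplasmic median beta-catenin signal ratio per cell.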
MT stabilizer – stabilizes microtubules in HeLa cells; HeLa tubulin immunostaining HCS, 24 h; share of cells brighter than vehicle mean+2SD; 200,000 tested, 0.83% active; % tubulin-high responders, % at 10 µM; AID 2205;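 active = plate Z-score above 3 for both tubulin-high and condensed-nucleus cell shares, with cell loss under 80%, at 10 µM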;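 also: anti alpha tubulin signal scored within the nucleus-defined area of each cell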
Active calls of the source: *; ? = inconclusive; / = not tested or not shown. Sampled rows, rich in hits. Any-hit rate of the full collection: about 2.2%.

SMILES	APP transl inh	IEC-6 cytotox	BaF3 tox	Ba/F3 V617F tox	b-catenin transl	MT stabilizer
OCCCNc1ncnc2scc(-c3ccc(Cl)cc3)c12	/	-7	/	/	/	/
COc1cc(C(=O)NNC(=S)NCc2ccco2)cc(OC)c1OC	-3	5	90*	4	-6	2
Cc1ccc2nc(-c3ccc(NC(=S)NC4CC(C)(C)NC(C)(C)C4)cc3)sc2c1	-168	4	10	2	72*	34
CCOc1ccc(S(=O)(=O)N2CCN(S(=O)(=O)c3ccc(OCC)cc3)C(C)C2)cc1 (centres undefined)	52*	-5	1	-3	-5	4
COc1ccc(CC(=O)n2nc(-c3ccc(Cl)cc3)nc2NCc2ccco2)cc1	-28	2	1	0	-4	28*
O=C(/C=C/c1ccco1)Nc1cccnc1	-10	3	6	-1	0	2
NS(=O)(=O)c1ccc(CNC(=S)NCc2ccc(Cl)cc2)cc1	-19	1	4	-1	1	11*
Cn1cc([N+](=O)[O-])c(C(=O)Nc2cc(Oc3cccnc3)cc([N+](=O)[O-])c2)n1	96*	24*	51*	66*	7	11
COc1cccc(NC(=O)c2ccccc2N2C(=O)C3C4C=CC(C5CC45)C3C2=O)c1 (centres undefined)	/	-1	/	/	/	/
Cc1n[nH]c(C)c1C(=O)CC1(O)C(=O)N(Cc2ccccc2)c2ccc(Br)cc21 (centres undefined)	8	1	11	1	/	2
COCCn1c(SCC(=O)N2CCC(C)CC2)nc2c(c1=O)SCC2	/	1	/	/	/	/
CN1/C(=C\C(=O)c2ccco2)C(C)(C)c2ccccc21	-8	9	65*	72*	0	2
Oc1ccc(CN2CCCCC2)c2cccnc12	88*	2	62*	86*	-4	4
COC(=O)N/N=C/c1cc(N=Nc2ccccc2)ccc1O	/	0	7	0	0	/
CCC(C)c1ccc(NC(=S)N2CCN(C(=O)C3CCCO3)CC2)cc1 (centres undefined)	/	-5	/	/	/	/
CC(C)(C)NC(=O)CSc1nnc(NC(=O)c2ccccc2Cl)s1	46*	7	0	-4	-1	5
Cc1ccc(S(=O)(=O)N(C)CC(=O)N2CCCCCC2)cc1	/	-1	/	/	/	/
O=C(NCCN1CCCCC1)c1cc(Cl)ccc1Cl	/	5	/	/	/	/
O=C(c1ccco1)N1CCC(c2nc3c(nnn3Cc3ccc(F)cc3)c(=O)[nH]2)CC1	/	-8	/	/	/	/
O=C(c1cnn2c1NC(c1ccco1)CC2C(F)(F)F)N1CCN(c2cccc(Cl)c2)CC1 (centres undefined)	2	4	2	-5	44	45*
CCOc1ccc(/C(C)=N/NC(=O)C(OC)c2ccccc2)cc1 (centres undefined)	-17	4	0	-2	6	10*
Cc1cccc(NC(=O)c2cc[n+]([O-])cc2)c1C	/	2	/	/	/	/
O=[N+]([O-])c1ccc(Nc2ccccc2)nc1	-16	-1	1	-2	1	1
O=S(=O)(c1cc(Br)ccc1Br)N1CCCCCC1	/	11	/	/	/	/
CCOc1cc(/C=N/NC(=O)c2ccc(N(C)S(=O)(=O)c3ccccc3)cc2)ccc1OC	/	2	/	/	/	/
SMILES	APP transl inh	IEC-6 cytotox	BaF3 tox	Ba/F3 V617F tox	b-catenin transl	MT stabilizer
COc1ccc(-c2cn3cc(Br)cnc3n2)cc1	-100	5	4	1	1	20*
NC(=S)N=Nc1c(O)n(Cc2ccc(Br)cc2)c2ccccc12	58*	-5	1	-1	9	20
COC(=O)CCC(=O)NNC(=O)C1CC1(c1ccccc1)c1ccccc1 (centres undefined)	/	1	/	/	/	/
CCCn1cc(S(=O)(=O)c2ccccc2)c(=O)c2cc(F)c(N3CCN(C)CC3)cc21	/	-1	/	/	/	/
Cc1sc2ncnc(Sc3nnnn3-c3ccccc3)c2c1C	5	2	4	-2	-1	5
CC1=Nc2cc(C(=O)NCCCOC(C)C)ccc2Sc2ccccc21	1	8	4	1	15	24*
O=C(COc1ccc([N+](=O)[O-])cc1)Nc1ccc2c(c1)OCO2	2	0	10	3	0	12*
COc1ccccc1NC(=O)CN(c1ccccc1)S(=O)(=O)c1ccccc1	/	-3	/	/	/	/
Cc1ccc(S(=O)(=O)NCc2ccncc2)cc1	11	8	47*	37*	/	2
O=C(Nc1cccc(O)c1)C1CC(c2ccc(Cl)cc2)=NO1 (centres undefined)	/	4	/	/	/	/
Cc1[nH]c2ccccc2c1/C=N/NC(=O)c1cc(-c2cccs2)[nH]n1	7	4	4	0	3	3
CCOC(=O)c1[nH]c(C)c(C(=O)Nc2ccc(C)c(Cl)c2)c1C	-12	2	7	2	0	4
COc1ccccc1-c1nc(-c2ccccn2)no1	-98	18	23	20	/	3
CCN=C1NN=C(c2cc(C)n(CCc3ccccc3)c2C)CS1	6	4	2	3	/	2
COC(=O)C1=C(Nc2ccc(C)cc2)C=C(C)C(C(=O)OC)C1c1cccc(OC)c1 (centres undefined)	-20	0	4	1	57*	18
Cc1ccc2oc(/N=C(\N)NC(=O)C(C)(C)C)nc2c1	/	4	2	-1	2	/
CCOc1ccc(CCNC(=O)c2cc3c(s2)CS(=O)(=O)C3)cc1OCC	/	5	/	/	/	/
O=C(Nc1ccc(N2CCN(C(=O)c3ccc(Cl)cc3)CC2)cc1)c1ccc([N+](=O)[O-])o1	96*	-4	6	3	0	6
COC(=O)C1=C(Nc2ccc(C)cc2)C=C(C)C(C(=O)OC)C1c1ccc(OC)cc1 (centres undefined)	13	6	4	3	72*	31*
COc1cccc2c1C(=O)c1c(O)c3c(c(O)c1C2=O)C[C@@](O)(C(C)=O)C[C@@H]3O[C@H]1C[C@H](N)[C@H](O)[C@H](C)O1	96*	91*	101*	102*	?	77
CC(=O)Nc1ccc(S(=O)(=O)NCc2ccncc2)cc1	-7	-4	37*	32*	0	1
Cc1ccccc1NC(=O)/C=C/c1ccc([N+](=O)[O-])s1	90*	14	55*	80*	3	6
O=c1c(Cl)c(NCCCO)cnn1-c1nc2ccccc2[nH]1	-2	2	63*	34*	0	3
